Assay results: ChEMBL document CHEMBL1177718, “Phosphoramidate ProTides of 2'-C-methylguanosine as highly potent inhibitors of hepatitis C virus. Study of their in vitro and in vivo properties” (J Med Chem, 2010)

Columns and labels:
[1] = organism: Homo sapiens; experiment: Metabolic stability in human plasma assessed as compound remaining at 1 ug/ml after 4 hrs
[2] = Metabolic stability in cynomolgus monkey plasma assessed as compound remaining at 1 ug/ml after 4 hrs; format: ADME, cell-free, Macaca fascicularis; details: read-out: Stability
Outline: (§1)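 Duplicate incubations; compound at final 1 μg/mL in plasma preincubated and kept at […]; samples taken at 30 or 240 min, quenched with ice-cold acetonitrile, centrifuged, supernatant diluted with water; parent quantified by LC-MS/MS (Polar-RP column, formic acid water/acetonitrile gradient, positive ion mode); % remaining reported.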

[3] = Metabolic stability in mouse plasma assessed as compound remaining at 1 ug/ml after 4 hrs; format: ADME, cell-free; details: read-out: Stability
[4] = Metabolic stability in rat plasma assessed as compound remaining at 1 ug/ml after 30 mins; format: ADME, cell-free; details: read-out: Stability
Outline: as §1

[5] = Metabolic stability in cynomolgus monkey plasma assessed as compound remaining at 1 ug/ml after 30 mins; format: ADME, cell-free, Macaca fascicularis; details: read-out: Stability
Outline: as §1

[6] = test system: Hepatitis C virus; experiment: Antiviral activity against HCV1b infected in human HuH7 cells assessed as inhibition of viral replication after 48 hrs by luciferase reporter gene assay; format: functional, organism-based, Hepacivirus hominis; details: genotype 1b, Huh-7, 48 h
Outline: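 Huh7 cells carrying genotype 1b bicistronic subgenomic replicon, seeded 2 × 10⁴/well without G-418; compounds added 18-24 h later, 48 h exposure; 3× or 4× serial dilutions over 0.0001-10 μM in triplicate/quadruplicate; Renilla luciferase read-out versus untreated cells; EC₅₀ by four-parameter sigmoidal nonlinear regression; at least three independent assays.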

[7] = Metabolic stability in dog plasma assessed as compound remaining at 1 ug/ml after 4 hrs; format: ADME, cell-free, Canis lupus familiaris; details: read-out: Stability
Outline: as §1

[8] = Metabolic stability in rat plasma assessed as compound remaining at 1 ug/ml after 4 hrs; format: ADME, cell-free; details: read-out: Stability
Outline: as §1

[9] = organism: Homo sapiens; experiment: Metabolic stability in human plasma assessed as compound remaining at 1 ug/ml after 30 mins
[10] = Metabolic stability in dog plasma assessed as compound remaining at 1 ug/ml after 30 mins; format: ADME, cell-free, Canis lupus familiaris; details: read-out: Stability
Outline: as §1

[11] = Metabolic stability in mouse plasma assessed as compound remaining at 1 ug/ml after 30 mins; format: ADME, cell-free; details: read-out: Stability
[12] = Metabolic stability in human liver S9 fraction assessed as compound remaining at 10 uM after 60 mins by HPLC analysis in absence of NADP; format: ADME, subcellular; details: read-out: Stability
Outline: (§2)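 Liver or intestinal S9 at final 1 mg/mL in 50 mM potassium phosphate, with or without NADPH-regenerating system (1.3 mM NADP, 3.3 mM glucose-6-phosphate, 0.4 U/mL G6PDH, 3.3 mM MgCl₂); 10 min preincubation at 37 °C; compound at final 10 μM; samples at start and 60 min quenched in cold acetonitrile, centrifuged, HPLC; % parent remaining.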

[13] = Metabolic stability in human liver S9 fraction assessed as compound remaining at 10 uM after 60 mins by HPLC analysis in presence of NADP; format: ADME, subcellular; details: read-out: Stability
Outline: as §2

[14] = Cytotoxicity against human HuH7 cells after 72 hrs by celltiter-glo assay; format: cell-based, Huh-7
Outline: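 Replicon 1b Huh7 cells seeded 2 × 10⁴/well; after 24 h, 11 serial 2× dilutions from 100 μM (three repeats each) with no-compound control; 72 h at 37 °C, CO₂, log-phase growth; viability by CellTiter-Glo luminescence; CC₅₀ = concentration giving 50% signal.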

[15] = Metabolic stability in dog liver S9 fraction assessed as compound remaining at 10 uM after 60 mins by HPLC analysis in absence of NADP; format: ADME, subcellular, Canis lupus familiaris; details: read-out: Stability
Outline: as §2

[16] = Metabolic stability in dog intestine S9 fraction assessed as compound remaining at 10 uM after 60 mins by HPLC analysis in presence of NADP; format: ADME, tissue-based, Canis lupus familiaris; details: read-out: Stability
Outline: as §2

[17] = Metabolic stability in human intestine S9 fraction assessed as compound remaining at 10 uM after 60 mins by HPLC analysis in absence of NADP; format: ADME, tissue-based; details: read-out: Stability
Outline: as §2

[18] = Metabolic stability in dog liver S9 fraction assessed as compound remaining at 10 uM after 60 mins by HPLC analysis in presence of NADP; format: ADME, subcellular, Canis lupus familiaris; details: read-out: Stability
Outline: as §2

[19] = Metabolic stability in human intestine S9 fraction assessed as compound remaining at 10 uM after 60 mins by HPLC analysis in presence of NADP; format: ADME, tissue-based; details: read-out: Stability
Outline: as §2

[20] = Metabolic stability in dog intestine S9 fraction assessed as compound remaining at 10 uM after 60 mins by HPLC analysis in absence of NADP; format: ADME, tissue-based, Canis lupus familiaris; details: read-out: Stability
Outline: as §2

[21] = test system: Plasma; experiment: Dose normalized AUC in ICR mouse plasma at 50 mg/kg, po by LC-MS/MS analysis; format: ADME, organism-based; design: dose 50 mg/kg, route oral; details: in vivo
[22] = Cmax in ICR mouse plasma at 50 mg/kg, po by LC-MS/MS analysis; format: ADME, organism-based; design: dose 50 mg/kg, route oral

Row | Compound | remaining at 4 h, 1 ug/ml [1] [%] | remaining at 4 h, 1 ug/ml [2] [%] | remaining at 4 h, 1 ug/ml [3] [%] | remaining at 0.5 h, 1 ug/ml [4] [%] | remaining at 0.5 h, 1 ug/ml [5] [%] | EC50 [6] [µM] | remaining at 4 h, 1 ug/ml [7] [%] | remaining at 4 h, 1 ug/ml [8] [%] | remaining at 0.5 h, 1 ug/ml [9] [%] | remaining at 0.5 h, 1 ug/ml [10] [%] | remaining at 0.5 h, 1 ug/ml [11] [%] | CC50 at 72 h [14] [µM] | also measured
1 | CC(C)(NP(=O)(OC[C@H]1O[C@@H](n2cnc3c(=O)[nH]c(N)nc32)[C@](C)(O)[C@@H]1O)Oc1cccc2ccccc12)C(=O)OCc1ccccc1 (stereo not given in full) | 41 | 83 | 0 | 0 | 92 | 1.5 | 100 | 0 | 100 | 100 | 0 | – | –
2 | COC(=O)[C@H](CCSC)NP(=O)(OC[C@H]1O[C@@H](n2cnc3c(=O)[nH]c(N)nc32)[C@](C)(O)[C@@H]1O)Oc1cccc2ccccc12 (stereo not given in full) | – | – | – | – | – | 0.28 | – | – | – | – | 76 | > 100 | remaining at 1 h, 10 µM [12]: 14%; remaining at 1 h, 10 µM [13]: 3%; remaining at 1 h, 10 µM [15]: 57%; remaining at 1 h, 10 µM [16]: 56%; remaining at 1 h, 10 µM [17]: 27%; remaining at 1 h, 10 µM [18]: 40%; remaining at 1 h, 10 µM [19]: 42%
3 | C[C@H](NP(=O)(OC[C@H]1O[C@@H](n2cnc3c(=O)[nH]c(N)nc32)[C@](C)(O)[C@@H]1O)Oc1cccc2ccccc12)C(=O)OC1CCCCC1 (stereo not given in full) | 100 | 100 | 0 | 2.5 | 100 | 0.045 | 100 | 0.5 | 100 | 100 | 2.9 | > 100 | –
4 | C[C@H](NP(=O)(OC[C@H]1O[C@@H](n2cnc3c(=O)[nH]c(N)nc32)[C@](C)(O)[C@@H]1O)Oc1cccc2ccccc12)C(=O)OCCCc1ccccc1 (stereo not given in full) | – | – | – | – | – | 0.17 | – | – | – | – | – | > 100 | –
5 | CCCCOC(=O)[C@H](C)NP(=O)(OC[C@H]1O[C@@H](n2cnc3c(=O)[nH]c(N)nc32)[C@](C)(O)[C@@H]1O)Oc1cccc2ccccc12 (stereo not given in full) | 97 | 81 | 0 | 0.4 | 98 | 0.1 | 90 | 0 | 100 | 95 | 0 | > 100 | –
6 | C[C@H](NP(=O)(OC[C@H]1O[C@@H](n2cnc3c(=O)[nH]c(N)nc32)[C@](C)(O)[C@@H]1O)Oc1cccc2ccccc12)C(=O)OC1CCCC1 (stereo not given in full) | – | – | – | – | – | 0.07 | – | – | – | – | – | > 100 | –
7 | CC(C)[C@@H](NP(=O)(OC[C@H]1O[C@@H](n2cnc3c(=O)[nH]c(N)nc32)[C@](C)(O)[C@@H]1O)Oc1cccc2ccccc12)C(=O)OCc1ccccc1 (stereo not given in full) | 82 | 80 | 8 | 82 | 68 | > 3 | 61 | 56 | 70 | 69 | 51 | > 100 | –
8 | CSCC[C@H](NP(=O)(OC[C@H]1O[C@@H](n2cnc3c(=O)[nH]c(N)nc32)[C@](C)(O)[C@@H]1O)Oc1cccc2ccccc12)C(=O)OC(C)C (stereo not given in full) | – | 93 | 32 | 2.3 | 96 | 0.34 | 100 | 0.5 | – | 100 | 76 | > 100 | –
9 | CC(OC(=O)[C@H](C)NP(=O)(OC[C@H]1O[C@@H](n2cnc3c(=O)[nH]c(N)nc32)[C@](C)(O)[C@@H]1O)Oc1cccc2ccccc12)c1ccccc1 (mixture of isomers) | 86 | 88 | 0 | 0.7 | 100 | 0.095 | 93 | 0.3 | 86 | 97 | 2.2 | > 100 | –
10 | CCCCCOC(=O)[C@H](C)NP(=O)(OC[C@H]1O[C@@H](n2cnc3c(=O)[nH]c(N)nc32)[C@](C)(O)[C@@H]1O)Oc1cccc2ccccc12 (stereo not given in full) | 96 | 94 | 0 | 0 | 94 | 0.091 | 98 | 0 | 100 | 98 | 0 | – | –
11 | CC(C)[C@H](NP(=O)(OC[C@H]1O[C@@H](n2cnc3c(=O)[nH]c(N)nc32)[C@](C)(O)[C@@H]1O)Oc1cccc2ccccc12)C(=O)OCC(C)(C)C (stereo not given in full) | – | – | – | – | – | 1.5 | – | – | 91 | 79 | 77 | > 100 | AUC [21]: > 45 ng·h/mL; Cmax [22]: 652 ng/mL

The next lines start with results.

Row | remaining at 4 h, 1 ug/ml [1] [%] | remaining at 4 h, 1 ug/ml [2] [%] | remaining at 4 h, 1 ug/ml [3] [%] | remaining at 0.5 h, 1 ug/ml [4] [%] | remaining at 0.5 h, 1 ug/ml [5] [%] | EC50 [6] [µM] | remaining at 4 h, 1 ug/ml [7] [%] | remaining at 4 h, 1 ug/ml [8] [%] | remaining at 0.5 h, 1 ug/ml [9] [%] | remaining at 0.5 h, 1 ug/ml [10] [%] | remaining at 0.5 h, 1 ug/ml [11] [%] | Compound | CC50 at 72 h [14] [µM] | also measured
12 | 100 | 95 | 76 | 49 | 100 | 1.7 | 99 | 22 | 93 | 95 | 99 | CC(C)[C@H](NP(=O)(OC[C@H]1O[C@@H](n2cnc3c(=O)[nH]c(N)nc32)[C@](C)(O)[C@@H]1O)Oc1ccc2ccccc2c1)C(=O)OCc1ccccc1 (stereo not given in full) | > 100 | –
13 | – | – | – | – | – | 0.17 | – | – | – | – | 0.7 | C[C@H](NP(=O)(OC[C@H]1O[C@@H](n2cnc3c(=O)[nH]c(N)nc32)[C@](C)(O)[C@@H]1O)Oc1ccc2ccccc2c1)C(=O)OCc1ccccc1 (stereo not given in full) | > 50 | remaining at 1 h, 10 µM [12]: 29%; remaining at 1 h, 10 µM [20]: 27%; remaining at 1 h, 10 µM [13]: 14%; remaining at 1 h, 10 µM [15]: 28%; remaining at 1 h, 10 µM [16]: 23%; remaining at 1 h, 10 µM [17]: 23%; remaining at 1 h, 10 µM [18]: 33%; remaining at 1 h, 10 µM [19]: 24%
14 | – | – | – | – | – | 1 | – | – | 100 | 100 | 67 | Cc1ccccc1COC(=O)[C@@H](NP(=O)(OC[C@H]1O[C@@H](n2cnc3c(=O)[nH]c(N)nc32)[C@](C)(O)[C@@H]1O)Oc1cccc2ccccc12)C(C)C (stereo not given in full) | > 100 | AUC [21]: 52 ng·h/mL; Cmax [22]: 668 ng/mL
15 | – | – | – | – | – | > 3 | – | – | 97 | 100 | 100 | CC(OC(=O)[C@@H](NP(=O)(OC[C@H]1O[C@@H](n2cnc3c(=O)[nH]c(N)nc32)[C@](C)(O)[C@@H]1O)Oc1cccc2ccccc12)C(C)C)c1ccccc1 (stereo not given in full) | – | –
16 | – | – | – | – | – | 1.7 | – | – | – | – | – | CC(C)[C@H](NP(=O)(OC[C@H]1O[C@@H](n2cnc3c(=O)[nH]c(N)nc32)[C@](C)(O)[C@@H]1O)Oc1cccc2ccccc12)C(=O)OCCc1ccccc1 (stereo not given in full) | > 100 | –
17 | – | – | – | – | – | 0.09 | – | – | – | – | – | C[C@H](NP(=O)(OC[C@H]1O[C@@H](n2cnc3c(=O)[nH]c(N)nc32)[C@](C)(O)[C@@H]1O)Oc1cccc2ccccc12)C(=O)OCCc1ccccc1 (stereo not given in full) | > 100 | –
18 | – | – | – | – | – | 0.68 | – | – | 100 | 90 | 79 | CC(C)[C@H](NP(=O)(OC[C@H]1O[C@@H](n2cnc3c(=O)[nH]c(N)nc32)[C@](C)(O)[C@@H]1O)Oc1cccc2ccccc12)C(=O)OCc1cccc(Cl)c1 (stereo not given in full) | – | AUC [21]: > 33 ng·h/mL; Cmax [22]: 388 ng/mL
